Experimental data reported in paper PMC3180826 (ACS chemical neuroscience, 2010).
Where a chain is given by its changes, count along the chain named. pEC50: −log10 of the molar value. Several values for one entry are separate records, joined by “and”; a condition that tells them apart may be missing. Equal entries are not always repeated.

Assays:
Assay type in all cases: cell-based
rM1 receptor = target: T1, rM1 receptor (Rattus norvegicus, UniProt P08482); assay: Calcium mobilization assay, CHO-K1 cells stably expressing rM1
T1 sequence (P08482 1-460): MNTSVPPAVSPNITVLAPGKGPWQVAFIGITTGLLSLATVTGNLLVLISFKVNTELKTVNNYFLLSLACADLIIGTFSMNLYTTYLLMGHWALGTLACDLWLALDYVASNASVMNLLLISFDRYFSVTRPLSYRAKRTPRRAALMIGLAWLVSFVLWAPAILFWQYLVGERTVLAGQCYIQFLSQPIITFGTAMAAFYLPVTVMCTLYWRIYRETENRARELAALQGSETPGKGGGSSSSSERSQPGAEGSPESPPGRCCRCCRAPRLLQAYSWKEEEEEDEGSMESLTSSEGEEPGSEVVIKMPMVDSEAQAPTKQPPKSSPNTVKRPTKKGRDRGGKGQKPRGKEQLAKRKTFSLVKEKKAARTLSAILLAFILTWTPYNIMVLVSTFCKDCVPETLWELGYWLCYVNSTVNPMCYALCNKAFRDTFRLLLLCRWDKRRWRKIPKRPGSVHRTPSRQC

hM3 = hM3 (Homo sapiens, UniProt P20309); assay: Calcium mobilization assay, agonist mode, M3; conditions: up to 30 μM
Summary of the method: (§1)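 CHO-K1 cells stably expressing hM2/Gqi5 or rM4/Gqi5 (6 × 10^4 cells/well), or hM3 or hM5 (5 × 10^4 cells/well), were cultured overnight at 37 °C in 5% CO2. Cells were loaded with 2 μM Fluo-4 AM for 1 h at 37 °C in HBSS with 20 mM HEPES and 2.5 mM probenecid, pH 7.4. Eight-point test compound concentration series were added at 19 s of a 130 s read. Calcium flux was read as fluorescence fold over basal.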

rM4 = target: T2, rM4 (Rattus norvegicus, UniProt P08485); assay: Calcium mobilization assay, agonist mode, M4; conditions: up to 30 μM
T2 sequence (P08485 1-478): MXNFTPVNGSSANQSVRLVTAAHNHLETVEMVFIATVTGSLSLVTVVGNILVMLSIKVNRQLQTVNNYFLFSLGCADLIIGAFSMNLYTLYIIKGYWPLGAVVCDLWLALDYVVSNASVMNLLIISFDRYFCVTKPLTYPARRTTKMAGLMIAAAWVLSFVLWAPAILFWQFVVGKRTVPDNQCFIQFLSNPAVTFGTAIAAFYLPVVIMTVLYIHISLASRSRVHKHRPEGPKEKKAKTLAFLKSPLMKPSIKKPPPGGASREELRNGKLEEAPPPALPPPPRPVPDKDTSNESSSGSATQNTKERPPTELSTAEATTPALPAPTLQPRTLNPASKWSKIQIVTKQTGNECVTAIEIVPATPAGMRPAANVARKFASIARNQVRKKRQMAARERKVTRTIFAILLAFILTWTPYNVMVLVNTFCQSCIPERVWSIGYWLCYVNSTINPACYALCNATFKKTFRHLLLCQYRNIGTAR
Summary of the method: as §1

rM1 K392D = target: T3, rM1 K392D (Rattus norvegicus, UniProt P08482, K392D); assay: Calcium mobilization, rM1 K392D mutant CHO-K1 cells; conditions: compared with wt rM1
T3 sequence (P08482 1-460 K392D): T1 sequence (P08482 1-460) with K392D
Summary of the method: (§2)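 CHO-K1 cells were transiently transfected overnight at 37 °C with 10 μg of mutant rat M1 cDNA in pcDNA3.1+ using Fugene 6, then plated for the calcium assay. They were loaded with 2 μM Fluo-4 AM for 1 h at 37 °C in HEPES/probenecid-buffered HBSS, pH 7.4. Test compound dose–response series were added at 19 s. Calcium mobilization was measured as fluorescence increase over basal.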

rM1 E397V = target: T4, rM1 E397V (Rattus norvegicus, UniProt P08482, E397V); assay: Calcium mobilization, rM1 E397V mutant CHO-K1 cells; conditions: compared with wt rM1
T4 sequence (P08482 1-460 E397V): T1 sequence (P08482 1-460) with E397V
Summary of the method: as §2

rM1 E397D = target: T5, rM1 E397D (Rattus norvegicus, UniProt P08482, E397D); assay: Calcium mobilization, rM1 E397D mutant CHO-K1 cells; conditions: compared with wt rM1
T5 sequence (P08482 1-460 E397D): T1 sequence (P08482 1-460) with E397D
Summary of the method: as §2

Chain of hM3 (P20309 whole entry): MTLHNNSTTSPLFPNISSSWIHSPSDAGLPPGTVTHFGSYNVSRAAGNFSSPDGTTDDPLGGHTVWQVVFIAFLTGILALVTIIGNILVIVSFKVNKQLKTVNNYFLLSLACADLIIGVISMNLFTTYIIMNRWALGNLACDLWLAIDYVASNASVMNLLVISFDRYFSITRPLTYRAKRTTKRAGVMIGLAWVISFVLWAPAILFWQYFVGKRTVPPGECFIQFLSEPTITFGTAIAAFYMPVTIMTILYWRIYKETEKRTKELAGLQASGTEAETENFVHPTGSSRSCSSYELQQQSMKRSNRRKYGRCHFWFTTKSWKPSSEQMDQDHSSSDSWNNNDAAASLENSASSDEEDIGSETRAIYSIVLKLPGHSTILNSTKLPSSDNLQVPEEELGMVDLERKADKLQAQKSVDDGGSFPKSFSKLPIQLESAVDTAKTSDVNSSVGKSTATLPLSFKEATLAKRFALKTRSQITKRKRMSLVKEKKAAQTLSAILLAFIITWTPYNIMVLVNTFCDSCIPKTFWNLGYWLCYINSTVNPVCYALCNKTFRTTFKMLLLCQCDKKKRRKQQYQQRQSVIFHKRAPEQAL

pEC50 (rM1 receptor): 6.82
ACh Max efficacy (rM1 receptor; rM1 CHO-K1, calcium mobilization): 85 % ACh Max and 85.01 % ACh Max
Schild analysis: shift of dose-response curve with increasing atropine (rM1 receptor; rM1 cells, fixed increasing concentrations of atropine): rightward shift with diminished efficacy
agonist activity at M3 (hM3): no activity
agonist activity at M4 (rM4): no activity
functional activity at K392D mutant (rM1 K392D): comparable results to wt rM1
functional activity at E397V mutant (rM1 E397V): mild reduction in potency and efficacy
functional potency at E397D mutant (rM1 E397D): Not much potency appeared to be lost
Compound: CCOC(=O)N1CCC(NCCNC(=O)c2ccccc2)CC1 [VU0184670, ethyl 4-(2-benzamidoethylamino)piperidine-1-carboxylate]
